SMILES strings stand for the structures. Where a SMILES comes first, the peptide text is derived from it. [ ]: non-standard residue; d: D form. Aib = CC(C)(N)C(=O)O

The target of this assay is Furin (Homo sapiens, UniProt P09958). The experiment in a line: Inhibition of recombinant soluble human furin using pyroGlu-Arg-Thr-Lys-Arg-methyl-coumaryl-7-amide as substrate measured after 1 hr. The gist of the method:
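Soluble human recombinant furin was tested in a competitive kinetic assay. Ki is reported as the mean ± SD of at least two independent experiments.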

Chain of Furin (P09958 whole entry): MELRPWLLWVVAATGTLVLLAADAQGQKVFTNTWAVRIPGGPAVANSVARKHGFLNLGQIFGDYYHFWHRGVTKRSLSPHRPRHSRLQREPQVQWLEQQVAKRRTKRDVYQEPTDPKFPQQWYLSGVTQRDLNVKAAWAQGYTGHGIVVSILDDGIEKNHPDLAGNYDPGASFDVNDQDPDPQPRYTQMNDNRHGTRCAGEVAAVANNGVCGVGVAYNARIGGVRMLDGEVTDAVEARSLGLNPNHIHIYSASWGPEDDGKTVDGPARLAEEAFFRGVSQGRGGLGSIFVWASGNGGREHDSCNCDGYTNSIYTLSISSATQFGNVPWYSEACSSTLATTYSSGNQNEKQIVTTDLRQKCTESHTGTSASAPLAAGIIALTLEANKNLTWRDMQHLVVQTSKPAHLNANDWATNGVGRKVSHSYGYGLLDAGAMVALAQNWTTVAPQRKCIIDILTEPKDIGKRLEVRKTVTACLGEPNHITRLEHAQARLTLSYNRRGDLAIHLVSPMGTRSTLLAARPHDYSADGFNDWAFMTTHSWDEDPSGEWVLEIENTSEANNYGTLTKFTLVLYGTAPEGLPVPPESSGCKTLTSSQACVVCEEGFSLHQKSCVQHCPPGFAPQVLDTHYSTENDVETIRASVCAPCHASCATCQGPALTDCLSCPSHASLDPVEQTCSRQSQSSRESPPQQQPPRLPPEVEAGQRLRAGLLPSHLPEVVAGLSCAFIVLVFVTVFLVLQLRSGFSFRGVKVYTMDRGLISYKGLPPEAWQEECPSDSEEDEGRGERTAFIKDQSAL

As a reminder, the Ki is the equilibrium dissociation constant of an inhibitor or competing ligand from its target. In the case of `CC(=O)N[C@@H](CCCNC(=N)N)C(=O)N[C@@H](C)C(=O)N[C@@H](C)C(=O)N[C@@H](CCCNC(=N)N)C(=O)N[C@@H](CCCNC(=N)N)C(=O)N[C@@H](CCCCN)C(=O)N[C@@H](CCCCN)C(=O)N[C@@H](CCCNC(=N)N)C(=O)N[C@H](C(N)=O)[C@@H](C)O`, the Ki was found to be 0.023 µM.
The figure for `CC(=O)N[C@@H](CCCNC(=N)N)C(=O)N[C@@H](C)C(=O)N[C@@H](CCCNC(=N)N)C(=O)N[C@@H](CCC(=O)O)C(=O)N[C@@H](CCCNC(=N)N)C(=O)N[C@@H](CCCCN)C(=O)N[C@@H](CCCCN)C(=O)N[C@@H](CCCNC(=N)N)C(=O)N[C@H](C(N)=O)[C@@H](C)O` is 0.055 µM.
The figure for `CC(=O)N[C@@H](CCCNC(=N)N)C(=O)N[C@@H](C)C(=O)N[C@@H](Cc1c[nH]c2ccccc12)C(=O)N[C@@H](CCCNC(=N)N)C(=O)N[C@@H](CCCNC(=N)N)C(=O)N[C@@H](CCCCN)C(=O)N[C@@H](CCCCN)C(=O)N[C@@H](CCCNC(=N)N)C(=O)N[C@H](C(N)=O)[C@@H](C)O` is 0.097 µM; for `CC[C@H](C)[C@H](NC(=O)[C@H](CCCNC(=N)N)NC(=O)[C@H](C)NC(=O)CNC(C)=O)C(=O)N[C@@H](CCCNC(=N)N)C(=O)N[C@@H](CCCCN)C(=O)N[C@@H](CCCCN)C(=O)N[C@@H](CCCNC(=N)N)C(=O)N[C@H](C(N)=O)[C@@H](C)O` (Ac-GARIRKKRT-NH2) it is 0.009 µM.
For `CC(=O)N[C@@H](CCCNC(=N)N)C(=O)N[C@@H](C)C(=O)N[C@@H](CCCNC(=N)N)C(=O)N[C@H](C(=O)N[C@@H](CCCNC(=N)N)C(=O)N[C@@H](CCCCN)C(=O)N[C@@H](CCCCN)C(=O)N[C@@H](CCCNC(=N)N)C(=O)N[C@H](C(N)=O)[C@@H](C)O)[C@@H](C)O`, the Ki stood at 0.008 µM.
Turning to `CSCC[C@H](NC(=O)[C@H](CCCNC(=N)N)NC(C)=O)C(=O)N[C@@H](CCCNC(=N)N)C(=O)N[C@@H](CCCNC(=N)N)C(=O)N[C@@H](CCCNC(=N)N)C(=O)N[C@@H](CCCCN)C(=O)N[C@@H](CCCCN)C(=O)N[C@@H](CCCNC(=N)N)C(=O)N[C@H](C(N)=O)[C@@H](C)O`, the Ki is 0.038 µM.
Regarding `CC(=O)N[C@@H](CCCNC(=N)N)C(=O)N[C@@H](CCC(=O)O)C(=O)N[C@@H](CCCNC(=N)N)C(=O)N[C@@H](CCCNC(=N)N)C(=O)N[C@@H](CCCNC(=N)N)C(=O)N[C@@H](CCCCN)C(=O)N[C@@H](CCCCN)C(=O)N[C@@H](CCCNC(=N)N)C(=O)N[C@H](C(N)=O)[C@@H](C)O`, the Ki was 0.024 µM.
The same measure for `CC(=O)N[C@@H](CCCNC(=N)N)C(=O)N[C@@H](C)C(=O)N[C@@H](CCCCN)C(=O)N[C@@H](CCCNC(=N)N)C(=O)N[C@@H](CCCNC(=N)N)C(=O)N[C@@H](CCCCN)C(=O)N[C@@H](CCCCN)C(=O)N[C@@H](CCCNC(=N)N)C(=O)N[C@H](C(N)=O)[C@@H](C)O`: 0.015 µM.
Consider `CC(=O)N[C@H](C(=O)N[C@@H](C)C(=O)N[C@@H](CCCNC(=N)N)C(=O)N[C@@H](CCCNC(=N)N)C(=O)N[C@@H](CCCNC(=N)N)C(=O)N[C@@H](CCCCN)C(=O)N[C@@H](CCCCN)C(=O)N[C@@H](CCCNC(=N)N)C(=O)N[C@H](C(N)=O)[C@@H](C)O)[C@@H](C)O`, for which the Ki came out at 0.01 µM.
With `CC(=O)N[C@@H](CCCNC(=N)N)C(=O)N[C@@H](C)C(=O)N[C@@H](CCCNC(=N)N)C(=O)NC1(C(=O)N[C@@H](CCCNC(=N)N)C(=O)N[C@@H](CCCCN)C(=O)N[C@@H](CCCCN)C(=O)N[C@@H](CCCNC(=N)N)C(=O)N[C@H](C(N)=O)[C@@H](C)O)CCCC1`, the Ki is 0.05 µM.
The figure for `CC(=O)N[C@@H](CCCNC(=N)N)C(=O)N[C@@H](C)C(=O)N[C@@H](CCCNC(=N)N)C(=O)N[C@@H](CO)C(=O)N[C@@H](CCCNC(=N)N)C(=O)N[C@@H](CCCCN)C(=O)N[C@@H](CCCCN)C(=O)N[C@@H](CCCNC(=N)N)C(=O)N[C@H](C(N)=O)[C@@H](C)O` is 0.009 µM; for `CC[C@H](C)[C@H](NC(=O)[C@H](CCCNC(=N)N)NC(=O)[C@H](C)NC(=O)[C@@H](NC(C)=O)[C@@H](C)O)C(=O)N[C@@H](CCCNC(=N)N)C(=O)N[C@@H](CCCCN)C(=O)N[C@@H](CCCCN)C(=O)N[C@@H](CCCNC(=N)N)C(=O)N[C@H](C(N)=O)[C@@H](C)O` (Ac-TARIRKKRT-NH2) it is 0.011 µM.
In the case of `CC(=O)N[C@@H](CCCNC(=N)N)C(=O)N[C@@H](CC(C)C)C(=O)N[C@@H](CCCNC(=N)N)C(=O)N[C@@H](CCCNC(=N)N)C(=O)N[C@@H](CCCNC(=N)N)C(=O)N[C@@H](CCCCN)C(=O)N[C@@H](CCCCN)C(=O)N[C@@H](CCCNC(=N)N)C(=O)N[C@H](C(N)=O)[C@@H](C)O`, the Ki worked out at 0.023 µM.
The figure for `CC(=O)N[C@@H](CCCNC(=N)N)C(=O)N[C@H](C(=O)N[C@@H](CCCNC(=N)N)C(=O)N[C@@H](CCCNC(=N)N)C(=O)N[C@@H](CCCNC(=N)N)C(=O)N[C@@H](CCCCN)C(=O)N[C@@H](CCCCN)C(=O)N[C@@H](CCCNC(=N)N)C(=O)N[C@H](C(N)=O)[C@@H](C)O)[C@@H](C)O` is 0.016 µM; for `CC(=O)N[C@@H](Cc1ccc(O)cc1)C(=O)N[C@@H](C)C(=O)N[C@@H](CCCNC(=N)N)C(=O)N[C@@H](CCCNC(=N)N)C(=O)N[C@@H](CCCNC(=N)N)C(=O)N[C@@H](CCCCN)C(=O)N[C@@H](CCCCN)C(=O)N[C@@H](CCCNC(=N)N)C(=O)N[C@H](C(N)=O)[C@@H](C)O` it is 0.018 µM.
The figure for `CC(=O)N[C@@H](CCCNC(=N)N)C(=O)N[C@@H](CC(N)=O)C(=O)N[C@@H](CCCNC(=N)N)C(=O)N[C@@H](CCCNC(=N)N)C(=O)N[C@@H](CCCNC(=N)N)C(=O)N[C@@H](CCCCN)C(=O)N[C@@H](CCCCN)C(=O)N[C@@H](CCCNC(=N)N)C(=O)N[C@H](C(N)=O)[C@@H](C)O` is 0.02 µM; for `CC(=O)N[C@@H](CCCNC(=N)N)C(=O)N[C@@H](C)C(=O)N[C@@H](CCC(=O)O)C(=O)N[C@@H](CCCNC(=N)N)C(=O)N[C@@H](CCCNC(=N)N)C(=O)N[C@@H](CCCCN)C(=O)N[C@@H](CCCCN)C(=O)N[C@@H](CCCNC(=N)N)C(=O)N[C@H](C(N)=O)[C@@H](C)O` it is 0.14 µM; for `CC[C@H](C)[C@H](NC(=O)[C@H](CCCNC(=N)N)NC(=O)[C@H](C)NC(=O)C(C)(C)NC(C)=O)C(=O)N[C@@H](CCCNC(=N)N)C(=O)N[C@@H](CCCCN)C(=O)N[C@@H](CCCCN)C(=O)N[C@@H](CCCNC(=N)N)C(=O)N[C@H](C(N)=O)[C@@H](C)O` (Ac-[Aib]ARIRKKRT-NH2) it is 0.013 µM.
The figure for `CC(=O)N1CCC[C@H]1C(=O)N[C@@H](C)C(=O)N[C@@H](CCCNC(=N)N)C(=O)N[C@@H](CCCNC(=N)N)C(=O)N[C@@H](CCCNC(=N)N)C(=O)N[C@@H](CCCCN)C(=O)N[C@@H](CCCCN)C(=O)N[C@@H](CCCNC(=N)N)C(=O)N[C@H](C(N)=O)[C@@H](C)O` is 0.01 µM.
Turning to `CC(=O)N[C@@H](CCCNC(=N)N)C(=O)N[C@@H](C)C(=O)N[C@@H](CCCNC(=N)N)C(=O)N1CCC[C@H]1C(=O)N[C@@H](CCCNC(=N)N)C(=O)N[C@@H](CCCCN)C(=O)N[C@@H](CCCCN)C(=O)N[C@@H](CCCNC(=N)N)C(=O)N[C@H](C(N)=O)[C@@H](C)O`, the inhibition constant (Ki) was found to be 0.008 µM.
The figure for `CC[C@H](C)[C@H](NC(=O)[C@H](CCCNC(=N)N)NC(C)=O)C(=O)N[C@@H](CCCNC(=N)N)C(=O)N[C@@H](CCCNC(=N)N)C(=O)N[C@@H](CCCNC(=N)N)C(=O)N[C@@H](CCCCN)C(=O)N[C@@H](CCCCN)C(=O)N[C@@H](CCCNC(=N)N)C(=O)N[C@H](C(N)=O)[C@@H](C)O` is 0.02 µM.

The values above are taken from ChEMBL document CHEMBL4680371, “Design and Structure-Activity Relationship of a Potent Furin Inhibitor Derived from Influenza Hemagglutinin” (ACS Med Chem Lett, 2021).
